Results published in the M2OR odorant receptor database.

Key:
Conditions in all cases: stereoisomer not certain
[1] = target: T1, UniProt L7MU75
T1 sequence (whole entry): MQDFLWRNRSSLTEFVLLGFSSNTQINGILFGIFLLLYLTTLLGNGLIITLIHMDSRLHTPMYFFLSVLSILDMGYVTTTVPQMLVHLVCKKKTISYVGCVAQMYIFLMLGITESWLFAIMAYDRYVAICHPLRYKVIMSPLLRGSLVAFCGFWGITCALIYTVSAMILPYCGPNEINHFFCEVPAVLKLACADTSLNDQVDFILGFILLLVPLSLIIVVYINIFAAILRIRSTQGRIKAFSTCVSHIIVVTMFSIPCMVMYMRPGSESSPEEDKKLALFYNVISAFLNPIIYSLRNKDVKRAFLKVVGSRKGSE
Procedure, shortened: (§1)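 Transient luciferase assays in mammalian cell lines were common, though methods varied by source. The values come from published papers and their supplementary material, with extra details from the original authors when needed. Responsive refers to a measured signal the original authors judged statistically different from baseline, and non-responsive (inactive) to the remainder.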

[2] = target: T2, UniProt L7N210
T2 sequence (whole entry): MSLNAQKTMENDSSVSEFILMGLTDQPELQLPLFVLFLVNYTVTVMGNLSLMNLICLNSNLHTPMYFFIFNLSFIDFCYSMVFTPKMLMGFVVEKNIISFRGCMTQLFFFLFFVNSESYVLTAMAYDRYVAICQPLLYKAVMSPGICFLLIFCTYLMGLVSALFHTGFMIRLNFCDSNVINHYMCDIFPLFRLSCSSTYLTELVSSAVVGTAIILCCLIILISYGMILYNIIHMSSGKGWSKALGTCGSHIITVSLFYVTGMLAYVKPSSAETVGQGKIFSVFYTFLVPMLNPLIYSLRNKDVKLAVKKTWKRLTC
Procedure, shortened: as §1

[3] = target: T3, UniProt Q3KPB0
T3 sequence (whole entry): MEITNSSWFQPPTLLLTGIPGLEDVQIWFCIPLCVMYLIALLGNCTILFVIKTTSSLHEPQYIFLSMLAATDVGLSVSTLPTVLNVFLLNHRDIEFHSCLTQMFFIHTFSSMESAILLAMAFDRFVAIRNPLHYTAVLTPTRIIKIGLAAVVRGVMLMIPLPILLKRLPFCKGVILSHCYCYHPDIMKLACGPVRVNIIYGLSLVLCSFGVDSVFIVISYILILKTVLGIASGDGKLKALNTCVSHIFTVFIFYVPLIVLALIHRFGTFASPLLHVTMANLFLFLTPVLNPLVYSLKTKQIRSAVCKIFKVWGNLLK
Procedure, shortened: as §1

[4] = target: T4, UniProt Q3U0P3
T4 sequence (whole entry): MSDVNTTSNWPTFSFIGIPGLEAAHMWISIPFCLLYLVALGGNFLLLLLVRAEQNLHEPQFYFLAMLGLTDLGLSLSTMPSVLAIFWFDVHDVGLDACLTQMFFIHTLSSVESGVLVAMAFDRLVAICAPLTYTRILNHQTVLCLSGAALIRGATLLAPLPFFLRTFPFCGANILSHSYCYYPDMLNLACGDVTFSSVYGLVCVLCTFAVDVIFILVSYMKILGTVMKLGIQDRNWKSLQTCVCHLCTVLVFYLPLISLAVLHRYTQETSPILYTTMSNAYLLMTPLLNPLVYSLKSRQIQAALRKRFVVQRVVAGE
Procedure, shortened: as §1

[5] = target: T5, UniProt Q7TQU8
T5 sequence (whole entry): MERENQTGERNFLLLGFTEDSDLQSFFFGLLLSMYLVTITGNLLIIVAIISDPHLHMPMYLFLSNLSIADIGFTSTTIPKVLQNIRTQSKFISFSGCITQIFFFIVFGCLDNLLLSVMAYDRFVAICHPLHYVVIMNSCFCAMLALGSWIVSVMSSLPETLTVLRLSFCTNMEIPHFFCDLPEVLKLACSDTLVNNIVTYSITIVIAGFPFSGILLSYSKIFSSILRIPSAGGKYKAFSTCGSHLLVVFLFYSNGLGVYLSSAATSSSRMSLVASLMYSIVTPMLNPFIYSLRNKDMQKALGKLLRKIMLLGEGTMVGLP
Procedure, shortened: as §1

[6] = target: T6, UniProt Q7TQV4
T6 sequence (whole entry): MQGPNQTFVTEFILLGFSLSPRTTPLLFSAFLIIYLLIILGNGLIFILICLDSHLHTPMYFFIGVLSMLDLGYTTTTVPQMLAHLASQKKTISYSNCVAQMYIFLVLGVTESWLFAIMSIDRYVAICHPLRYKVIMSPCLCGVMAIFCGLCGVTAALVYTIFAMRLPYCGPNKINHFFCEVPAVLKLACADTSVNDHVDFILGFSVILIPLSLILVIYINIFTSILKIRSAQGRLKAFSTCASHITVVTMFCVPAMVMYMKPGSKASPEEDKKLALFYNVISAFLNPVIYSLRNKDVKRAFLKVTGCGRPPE
Procedure, shortened: as §1

[7] = target: T7, UniProt Q7TR71
T7 sequence (whole entry): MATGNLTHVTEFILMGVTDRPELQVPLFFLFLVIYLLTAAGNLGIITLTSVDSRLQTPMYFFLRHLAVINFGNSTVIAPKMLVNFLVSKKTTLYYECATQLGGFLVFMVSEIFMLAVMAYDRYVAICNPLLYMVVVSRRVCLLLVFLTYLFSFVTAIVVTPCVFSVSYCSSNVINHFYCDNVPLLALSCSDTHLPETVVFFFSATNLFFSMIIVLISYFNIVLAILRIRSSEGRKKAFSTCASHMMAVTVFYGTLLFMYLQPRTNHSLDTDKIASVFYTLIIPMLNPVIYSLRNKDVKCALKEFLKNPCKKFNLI
Procedure, shortened: as §1

[8] = target: T8, UniProt Q7TR79
T8 sequence (whole entry): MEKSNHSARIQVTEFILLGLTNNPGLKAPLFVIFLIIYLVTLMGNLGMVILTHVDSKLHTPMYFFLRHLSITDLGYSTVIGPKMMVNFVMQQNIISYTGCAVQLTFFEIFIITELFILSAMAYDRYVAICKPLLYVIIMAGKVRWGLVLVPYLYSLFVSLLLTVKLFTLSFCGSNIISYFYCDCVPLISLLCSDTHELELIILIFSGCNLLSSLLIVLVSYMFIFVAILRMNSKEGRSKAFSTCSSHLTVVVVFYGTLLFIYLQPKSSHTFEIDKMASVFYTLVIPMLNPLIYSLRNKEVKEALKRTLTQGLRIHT
Procedure, shortened: as §1

[9] = target: T9, UniProt Q7TRA3
T9 sequence (whole entry): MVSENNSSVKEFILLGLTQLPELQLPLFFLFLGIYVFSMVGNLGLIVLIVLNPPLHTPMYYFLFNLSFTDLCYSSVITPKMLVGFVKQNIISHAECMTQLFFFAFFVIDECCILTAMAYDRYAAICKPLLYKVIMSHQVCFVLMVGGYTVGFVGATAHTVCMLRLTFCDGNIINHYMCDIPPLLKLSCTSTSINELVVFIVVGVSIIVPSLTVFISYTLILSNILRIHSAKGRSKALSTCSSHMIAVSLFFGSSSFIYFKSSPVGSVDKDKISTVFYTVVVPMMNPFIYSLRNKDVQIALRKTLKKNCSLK
Procedure, shortened: as §1

[10] = target: T10, UniProt Q7TRE4
T10 sequence (whole entry): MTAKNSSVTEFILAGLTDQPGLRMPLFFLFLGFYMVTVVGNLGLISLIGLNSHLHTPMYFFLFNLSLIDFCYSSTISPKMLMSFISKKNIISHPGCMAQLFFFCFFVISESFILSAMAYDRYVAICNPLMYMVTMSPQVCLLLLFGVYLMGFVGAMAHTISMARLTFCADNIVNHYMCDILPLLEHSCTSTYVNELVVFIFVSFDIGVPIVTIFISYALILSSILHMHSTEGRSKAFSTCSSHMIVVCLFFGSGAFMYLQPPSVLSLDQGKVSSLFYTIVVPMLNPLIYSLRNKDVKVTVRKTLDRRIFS
Procedure, shortened: as §1

[11] = target: T11, UniProt Q7TRM0
T11 sequence (whole entry): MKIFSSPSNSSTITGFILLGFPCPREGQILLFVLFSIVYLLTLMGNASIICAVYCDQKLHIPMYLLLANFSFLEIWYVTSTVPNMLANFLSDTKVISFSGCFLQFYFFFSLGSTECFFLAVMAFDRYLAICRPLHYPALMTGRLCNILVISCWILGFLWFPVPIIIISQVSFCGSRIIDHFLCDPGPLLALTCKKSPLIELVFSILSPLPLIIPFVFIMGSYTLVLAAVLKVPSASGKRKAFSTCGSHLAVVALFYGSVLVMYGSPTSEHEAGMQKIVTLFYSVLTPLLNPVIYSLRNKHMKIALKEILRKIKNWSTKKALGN
Procedure, shortened: as §1

[12] = target: T12, UniProt Q7TRN9
T12 sequence (whole entry): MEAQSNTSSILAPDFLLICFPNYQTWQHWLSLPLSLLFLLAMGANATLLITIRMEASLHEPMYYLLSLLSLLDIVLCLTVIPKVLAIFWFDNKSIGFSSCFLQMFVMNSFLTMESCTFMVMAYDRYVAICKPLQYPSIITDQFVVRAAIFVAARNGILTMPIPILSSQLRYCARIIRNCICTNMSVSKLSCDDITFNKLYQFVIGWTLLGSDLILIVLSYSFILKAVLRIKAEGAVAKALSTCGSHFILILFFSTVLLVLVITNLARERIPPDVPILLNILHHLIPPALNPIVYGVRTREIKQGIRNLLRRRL
Procedure, shortened: as §1

Measured: odorant receptor agonist call;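 also: active if original authors judged signal statistically different from baseline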

CCCCCCCCS
inactive: [1] | [2] | [3] | [4] | [5] | [6] | [7] | [8] | [9] | [10]

O=C(c1ccccc1)c1ccccc1
active: [1] | [9]
inactive: [2] | [3] | [4] | [5] | [6] | [7] | [8] | [10]

CC(C)=C1CCC(C)CC1=O (stereo not given)
inactive: [1] | [2] | [3] | [4] | [5] | [8]

CC(=O)Oc1ccccc1
inactive: [1] | [2] | [3] | [4] | [5] | [6] | [7] | [8] | [9] | [10]

CCCCCCCCCCO
inactive: [1] | [2] | [3] | [4] | [5] | [6] | [7] | [8] | [9] | [10]

CCOC(=O)C(C)C
inactive: [1] | [2] | [3] | [4] | [5] | [6] | [7] | [8] | [9] | [10]

CCCCCCCCCC(=O)[O-].[H+]
inactive: [1] | [2] | [3] | [4] | [5] | [6] | [7] | [8] | [9] | [10]

CCCCC(=O)O
inactive: [1] | [2] | [3] | [4] | [5] | [6] | [7] | [8] | [9] | [10] | [11] | [12]

Cc1ccc2c(c1)OCC(=O)CO2
inactive: [1] | [2] | [3] | [4] | [5] | [8]

CCCCCC=O
inactive: [1] | [2] | [3] | [4] | [5] | [6] | [7] | [8] | [9] | [10]

CCCCCCCC(C)=O
inactive: [1] | [2] | [3] | [4] | [5] | [6] | [7] | [8] | [9] | [10]

CCCCCCO
inactive: [1] | [2] | [3] | [4] | [5] | [6] | [7] | [8] | [9] | [10] | [12]

CCCCC(C)=O
inactive: [1] | [2] | [3] | [4] | [5] | [6] | [7] | [8] | [9] | [10]
